Measurements as given in ChEMBL document CHEMBL4325821, “Novel cell-penetrating-amyloid peptide conjugates preferentially kill cancer cells” (Medchemcomm, 2018).
Active and inactive are the calls of the source. The rule behind the calls is not given here. Starred links: 1 amine or outer side, 2 acyl side, 3 side chain; linkers in the order of their positions; H or OH if unused. Residues, ends and D or L forms follow the SMILES beside them. *: point of attachment. Piperazinyl(4-RhodamineB) = CCN(CC)c1ccc2c(-c3ccccc3C(=O)N3CCN(*)CC3)c3ccc(=[N+](CC)CC)cc-3oc2c1; Suc = O=C(CCC(=O)[*:2])[*:1]

How the values were obtained:
[1] = Drug localization in nucleus of HEK293 cells assessed as punctate formation after 3 hrs by DAPI staining based fluorescence microscopic analysis; type: ADME, subcellular; conditions: human, hek293, 3 h
Summary of the method: (§1)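 Rhodamine-labelled peptide (3.5 μM) was given for 3 h at 37 °C. Cells were washed with DMEM and PBS, fixed in 4% PFA for 20 min, nuclei stained with DAPI, and imaged by epifluorescence with 40× air or 60× oil objectives.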

[2] = Drug localization in cytosol of HEK293 cells assessed as punctate formation after 3 hrs by DAPI staining based fluorescence microscopic analysis; type: ADME, subcellular; conditions: human; summary of the method: as §1
[3] = Drug localization in cytosol of human HeLa cells assessed as punctate formation after 3 hrs by DAPI staining based fluorescence microscopic analysis; type: ADME, subcellular; summary of the method: as §1
[4] = Drug localization in nucleus of mouse HT22 cells assessed as punctate formation after 3 hrs by DAPI staining based fluorescence microscopic analysis; type: ADME, subcellular; conditions: ht-22, 3 h; summary of the method: as §1
[5] = Drug uptake in mouse HT22 cells at 3.5 uM after 6 to 24 hrs by DAPI staining based fluorescence microscopic analysis; type: ADME, cell-based; conditions: ht-22, 3.5 µM
Summary of the method: (§2)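 HT-22 cells were incubated with 3.5 μM rhodamine-labelled peptide for 30 min, 3 h, 6 h and 24 h at 37 °C, then fixed in 4% PFA with DAPI nuclear stain. Per-cell fluorescence was taken as integrated density after background correction.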

[6] = Drug uptake in mouse HT22 cells at 3.5 uM up to 3 hrs by DAPI staining based fluorescence microscopic analysis; type: ADME, cell-based; conditions: ht-22, 3 h; summary of the method: as §2
[7] = Drug localization in nucleus of human HeLa cells assessed as punctate formation after 3 hrs by DAPI staining based fluorescence microscopic analysis; type: ADME, subcellular; summary of the method: as §1
[8] = Drug localization in cytosol of mouse HT22 cells assessed as punctate formation after 3 hrs by DAPI staining based fluorescence microscopic analysis; type: ADME, subcellular, HT-22; summary of the method: as §1
[9] = Drug localization in late endosomes/lysosomes of mouse Rh-Dextran-labelled HT22 cells at 7.5 uM after 2.5 hrs using fluorescent-labelled peptide by confocal microscopic analysis; type: ADME, subcellular, Late endosome/lysosome; conditions: ht-22, 2.5 h
HeLa = assay: Cytotoxicity against human HeLa cells after 24 hrs by MTT assay; type: functional
Summary of the method: (§3)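 Cells grown at 37 °C with 5% CO2 and treated at about 50–70% confluence in serum-free medium for 24 h. Viability read by MTT and expressed as a percentage of untreated cells. Run in triplicate in at least three independent trials, reported as mean ± standard deviation.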

HT-22 [10] = assay: Cytotoxicity against mouse HT22 cells after 24 hrs in presence of lysosomal protease inhibitor leupeptin by MTT assay; type: functional, cell-based
MDA-MB-231 = assay: Cytotoxicity against human MDA-MB-231 cells after 24 hrs by MTT assay; type: functional; conditions: for EC50: MDA-MB-231, 24 h, read-out: ED50 (the source's name)
Summary of the method: (§4)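 Per well of a 48-well plate, 1.5 × 10^4 cells were seeded in medium with 10% FBS and grown for at least 24 h, then treated at about 50–60% confluence for 24 h. MTT was added for the final 3 h at 37 °C in the dark. Formazan was dissolved in DMSO and read at 595 nm, as % of untreated cells. Triplicate wells, at least three independent trials.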

HT-22 [11] = assay: Aggregation property of the compound in mouse HT22 cells assessed as intracellular amyloid formation by thioflavin S/DAPI staining based fluorescence microscopic analysis; type: ADME, cell-based
Summary of the method: (§5)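 Cells treated with vehicle or 15 μM peptide for 1 h, fixed in 4% PFA for 20 min, stained with 0.005% (w/v) ThS in water for 10 min, washed three times with absolute ethanol, counterstained with DAPI, and imaged by epifluorescence microscopy.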

HT-22 [12] = assay: Cytotoxicity against mouse HT22 cells after 24 hrs in presence of lysosomal protease inhibitor ammonium chloride by MTT assay; type: functional, cell-based
HT-22 [13] = assay: Induction of cell death in mouse HT22 cells at 7.5 uM after 3 hrs by thioflavin S/DAPI/propidium iodide staining based fluorescence microscopic analysis; type: functional
Summary of the method: (§6)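 Cells were given vehicle or 7.5 μM peptide for 3 h and stained live with 20 μg mL−1 propidium iodide for 10 min. They were then PBS-washed, fixed in 4% PFA, stained with 0.005% ThS for 10 min, ethanol-washed, counterstained with DAPI and imaged by fluorescence microscopy.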

HT-22 [14] = assay: Cytotoxicity against mouse HT22 cells after 24 hrs in presence of lysosomal protease inhibitor bafilomycin A1 by MTT assay; type: functional, cell-based
MCF-10A = assay: Cytotoxicity against human MCF10A cells after 24 hrs by MTT assay; type: cell-based; summary of the method: as §4
HT-22 [15] = assay: Aggregation property of the compound in mouse HT22 cells assessed as intracellular amyloid formation at 15 uM after 1 hr by thioflavin S/DAPI staining based fluorescence microscopic analysis; type: ADME, cell-based; conditions: ht-22, 1 h; summary of the method: as §5
[16] = Drug localization in cytosol of mouse Rh-Dextran-labelled HT22 cells at 7.5 uM after 2.5 hrs using fluorescent-labelled peptide by confocal microscopic analysis; type: ADME, subcellular, HT-22
HT-22 [17] = assay: Induction of cell death in mouse HT22 cells by thioflavin S/DAPI/propidium iodide staining based fluorescence microscopic analysis; type: functional; summary of the method: as §6
HEK293 = assay: Cytotoxicity against HEK293 cells after 24 hrs by MTT assay; type: cell-based; conditions: human, hek293, 24 h; summary of the method: as §3
HT-22 [18] = assay: Induction of endosomal/lysosomal membrane permeabilization in mouse HT22 cells at 15 uM measured after 1 hr by acridine orange dye based fluorescence microscopic analysis; type: functional

Molecule | Activity (HT-22 [15]) | Activity (HeLa) | Activity (HT-22 [10]) | EC50 (MDA-MB-231) [µM] | Activity (HT-22 [12]) | Activity (HT-22 [14]) | Activity (MCF-10A) | further results
CC[C@H](C)[C@H](NC(=O)[C@H](CCC(N)=O)NC(=O)[C@@H](NC(=O)CCC(=O)N1CCN(C(=O)c2ccccc2-c2c3ccc(=[N+](CC)CC)cc-3oc3cc(N(CC)CC)ccc23)CC1)C(C)C)C(=O)N[C@H](C(=O)N[C@@H](Cc1ccc(O)cc1)C(=O)N[C@@H](CCCCN)C(=O)N[C@@H](CCCNC(=N)N)C(=O)N[C@@H](CCCNC(=N)N)C(=O)N[C@@H](CCCNC(=N)N)C(=O)N[C@@H](CCCNC(=N)N)C(=O)N[C@@H](CCCNC(=N)N)C(=O)N[C@@H](CCCNC(=N)N)C(=O)N[C@@H](CCCNC(=N)N)C(=O)N[C@@H](CCCNC(=N)N)C(=O)N[C@@H](CCCNC(=N)N)C(N)=O)C(C)C.[Cl-] ({Piperazinyl(4-RhodamineB)-Suc}-VQIVYKRRRRRRRRR-NH2) | – | – | – | – | – | – | – | Drug uptake [1]: Active; Drug uptake [2]: Active; Drug uptake [3]: Active; Drug uptake [4]: Active; Drug uptake [5]: Not Active; Drug uptake [6]: Active; Drug uptake [7]: Active; Drug uptake [8]: Active; Drug uptake [9]: Active
Ac-LAVLFL-NH2 | – | Active | – | – | – | – | – | –
Ac-LAVLFLRRRRRRRRR-NH2 | – | – | Active | 20 | Active | Active | Non-Toxic | Activity (HT-22 [11]): Active; Activity (HT-22 [13]): Active; EC50 (HeLa; read-out: ED50 (the source's name)): 3 µM
Ac-VQIVKKRRRRRRRRR-NH2 | Not Active | Active | – | – | – | – | – | –

Continued, in another order:

Activity (HT-22 [15]) | Molecule | Activity (HeLa) | Activity (HT-22 [10]) | EC50 (MDA-MB-231) [µM] | Activity (HT-22 [12]) | Activity (HT-22 [14]) | Activity (MCF-10A) | further results
Not Active | Ac-VQIVYK-NH2 | Active | – | – | – | – | Non-Toxic | Activity (MDA-MB-231): inactive
Active | Ac-VQIVYKRRRRRRRRR-NH2 | Active | inactive | 5 | inactive | inactive | Non-Toxic | Drug uptake [16]: Active; Activity (HT-22 [17]): Active; Activity (HEK293): Non-Toxic; Activity (HT-22 [18]): Active
